Here are results for 5 compounds from ChEMBL document CHEMBL1781963, “Discovery of novel hepatoselective HMG-CoA reductase inhibitors for treating hypercholesterolemia: a bench-to-bedside case study on tissue selective drug distribution” (Bioorg Med Chem Lett, 2011).

The target of series [1] is T1, OATP1B1 (Homo sapiens, UniProt Q9Y6L6).
T1 sequence (Q9Y6L6 whole entry): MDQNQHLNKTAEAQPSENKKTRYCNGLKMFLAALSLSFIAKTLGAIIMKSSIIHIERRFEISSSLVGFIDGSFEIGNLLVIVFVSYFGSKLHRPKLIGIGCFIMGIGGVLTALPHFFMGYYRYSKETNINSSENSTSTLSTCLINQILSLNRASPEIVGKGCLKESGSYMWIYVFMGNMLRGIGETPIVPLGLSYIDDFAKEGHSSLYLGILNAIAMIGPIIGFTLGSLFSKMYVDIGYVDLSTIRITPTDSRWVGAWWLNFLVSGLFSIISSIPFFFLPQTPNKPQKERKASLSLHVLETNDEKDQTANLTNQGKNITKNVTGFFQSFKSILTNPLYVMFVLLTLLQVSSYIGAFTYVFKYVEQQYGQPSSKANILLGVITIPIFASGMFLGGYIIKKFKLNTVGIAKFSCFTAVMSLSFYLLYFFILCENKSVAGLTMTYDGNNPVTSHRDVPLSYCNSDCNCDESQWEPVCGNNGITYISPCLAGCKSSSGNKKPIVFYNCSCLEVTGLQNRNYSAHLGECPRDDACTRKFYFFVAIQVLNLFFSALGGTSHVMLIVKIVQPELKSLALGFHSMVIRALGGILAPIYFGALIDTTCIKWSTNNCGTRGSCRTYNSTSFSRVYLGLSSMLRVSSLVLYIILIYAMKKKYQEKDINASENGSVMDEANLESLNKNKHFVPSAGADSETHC
Kind of series: Drug uptake by human hepatic OATP1B1 transporter expressed in HEK293 cells at 10 uM relative to wild type HEK293 cells. It is filed as ADME, cell-based. To be noted: HEK293 cells expressing OATP1B1, read-out: FC. The gist of the method: (§1)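 Individual hepatic OATP transporters were over-expressed in CHO or HEK293 cells: rat rOatp1a1, rOatp1a4 and rOatp1b2, and human hOATP1B1, hOATP1B3 and hOATP2B1. Substrate uptake is expressed as fold difference relative to the wild-type parental line. Rosuvastatin/pravastatin served as positive control and midazolam as negative control in each assay.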

In series [2] the test system is Cavia porcellus. Kind of series: Hypolipidemic activity in chow fed Hartley guinea pig assessed as reduction of LDL level administered orally for 7 days measured on day 8 after 2 hrs post dose. To be noted: po. It is filed as functional. The method, boiled down:
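Guinea pigs were dosed daily for seven days and sacrificed 2 h after the final dose. Plasma LDL was measured and reported as mean ± SEM % change from the control group, n = 8/group.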

For series [3], the target named is T2, OATP1A4 (Rattus norvegicus, UniProt O35913).
T2 sequence (O35913 whole entry): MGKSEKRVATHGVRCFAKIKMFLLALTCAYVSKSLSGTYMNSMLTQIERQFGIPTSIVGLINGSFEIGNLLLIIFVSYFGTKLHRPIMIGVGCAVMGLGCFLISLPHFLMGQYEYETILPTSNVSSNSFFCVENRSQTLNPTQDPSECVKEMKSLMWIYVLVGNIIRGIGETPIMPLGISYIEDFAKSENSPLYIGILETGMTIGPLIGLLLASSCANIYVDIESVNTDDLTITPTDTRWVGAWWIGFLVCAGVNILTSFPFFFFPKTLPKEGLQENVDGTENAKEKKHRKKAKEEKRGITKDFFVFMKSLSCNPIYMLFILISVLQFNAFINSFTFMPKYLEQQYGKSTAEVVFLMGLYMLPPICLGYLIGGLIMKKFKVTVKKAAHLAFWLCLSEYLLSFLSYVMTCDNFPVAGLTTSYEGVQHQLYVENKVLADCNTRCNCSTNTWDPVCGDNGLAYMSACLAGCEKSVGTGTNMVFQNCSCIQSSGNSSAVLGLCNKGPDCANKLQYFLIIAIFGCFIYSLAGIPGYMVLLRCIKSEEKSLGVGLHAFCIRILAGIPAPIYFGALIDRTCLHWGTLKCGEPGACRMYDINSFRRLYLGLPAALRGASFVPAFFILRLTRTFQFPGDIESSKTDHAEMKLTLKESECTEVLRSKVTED
The experiment in a line: Drug uptake by rat hepatic OATP1A4 transporters expressed in CHO cells at 1 uM relative to wild type CHO cells. In kind it is ADME, cell-based. To be noted: CHO cells expressing rat OATP1A4, read-out: FC. The method, boiled down: as §1

The target in series [4] is T3, OATP1B2 (Rattus norvegicus, UniProt Q9QZX8).
T3 sequence (Q9QZX8 whole entry): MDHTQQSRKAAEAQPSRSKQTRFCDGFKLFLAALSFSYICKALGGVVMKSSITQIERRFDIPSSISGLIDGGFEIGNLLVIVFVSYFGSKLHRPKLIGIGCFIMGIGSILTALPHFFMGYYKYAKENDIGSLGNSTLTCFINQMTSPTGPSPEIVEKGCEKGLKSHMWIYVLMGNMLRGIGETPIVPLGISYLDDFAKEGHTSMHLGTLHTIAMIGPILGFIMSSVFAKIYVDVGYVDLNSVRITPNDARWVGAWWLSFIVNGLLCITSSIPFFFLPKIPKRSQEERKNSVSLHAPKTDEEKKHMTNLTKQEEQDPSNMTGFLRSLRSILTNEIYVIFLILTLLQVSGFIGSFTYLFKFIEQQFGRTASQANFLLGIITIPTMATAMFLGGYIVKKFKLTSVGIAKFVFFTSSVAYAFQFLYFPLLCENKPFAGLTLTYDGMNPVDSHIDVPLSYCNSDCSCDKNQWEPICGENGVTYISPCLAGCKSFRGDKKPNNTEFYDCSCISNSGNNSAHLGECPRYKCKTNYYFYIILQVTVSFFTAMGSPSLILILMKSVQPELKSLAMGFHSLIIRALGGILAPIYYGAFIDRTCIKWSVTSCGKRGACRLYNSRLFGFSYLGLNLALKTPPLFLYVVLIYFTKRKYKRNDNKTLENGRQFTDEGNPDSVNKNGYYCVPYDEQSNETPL
The experiment in a line: Drug uptake by rat hepatic OATP1B2 transporters expressed in CHO cells at 10 uM relative to wild type CHO cells. The following applies: CHO cells expressing rat OATP1B2, read-out: FC. It is filed as ADME, cell-based. The method, boiled down: as §1

Series [5] concerns the target T1, OATP1B1. The experiment in a line: Drug uptake by human hepatic OATP1B1 transporter expressed in HEK293 cells at 1 uM relative to wild type HEK293 cells. It is filed as ADME, cell-based. The following applies: HEK293 cells expressing human OATP1B1, read-out: FC. The gist of the method: as §1
The test system of series [6] is Hepatocyte. The experiment in a line: Drug uptake in sandwich-cultured rat hepatocytes assessed per mg of protein at 1 uM in presence of rifamycin SV. In kind it is ADME, cell-based. The method, boiled down:
(§2)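 Rat or human hepatocytes were cultured in sandwich configuration with a Matrigel overlay and compound uptake was measured. Active uptake was assessed by inhibition with the pan-OATP inhibitor rifamycin SV. Rosuvastatin/pravastatin served as positive control and midazolam as negative control.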

The nature of series [7]: Fraction unbound in rat plasma at 0.5 ug/ml. It is filed as ADME, cell-free. The method, boiled down:
(§3)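 Unbound fraction in rat, dog or human plasma, measured at a drug concentration of 0.5 μg/mL.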

A short description of series [8]: Fraction unbound in human plasma at 0.5 ug/ml. In kind it is ADME, cell-free. The method, boiled down:
as §3

The test system of series [9] is Hepatocyte. The experiment in a line: Drug uptake in sandwich-cultured rat hepatocytes assessed per mg of protein at 1 uM. It is filed as ADME, cell-based. The gist of the method:
as §2

With `CC[C@H](C)C(=O)O[C@H]1C[C@H](O)C=C2C=C[C@H](C)[C@H](CC[C@@H](O)C[C@@H](O)CC(=O)O)[C@H]21` [PRAVASTATIN], the uptake ratio at 10 µM in [1] stood at 223; in [4], 7. In addition, the ED50 in series [2] is 73.3 mg/kg. Moreover, the uptake ratio at 1 µM in series [3] came to 1.5; in [5], 73.7.

Turning to `O=C([O-])C[C@H](O)C[C@H](O)CCn1c(-c2ccc(F)cc2)nc(C(=O)NCc2cccc(F)c2)c1C1CC1.[Na+]`, the figures for the uptake ratio at 10 µM in [1] and in [4] were 84.9 and 1.7, respectively. Also, the Drug uptake in series [6] is recorded as 100%; in [9], 17 pmol/min/mg. Besides, in [2], the ED50 came out at 5.9 mg/kg. For the same compound, the fraction unbound at 0.5 ug/ml in series [7] is 0.15; in [8], 0.29. Besides, the uptake ratio at 1 µM worked out at 4.4 in [3] and 49 in series [5].

`Cc1ccc(CNC(=O)c2nn(-c3ccc(F)cc3)c(CC[C@@H](O)C[C@@H](O)CC(=O)O)c2C(C)C)cc1`: the uptake ratio at 10 µM came out at 18.4 in series [1] and 2.6 in series [4]. Moreover, the Drug uptake in series [6] was 98%; in series [9] it was 14 pmol/min/mg. Moreover, the median effective dose (ED50) in series [2] was 3.6 mg/kg. In addition, the free fraction (fraction unbound) at 0.5 ug/ml in series [7] was 0.016; in [8], 0.051. Also, the uptake ratio at 1 µM is 2.7 in series [3] and 21.6 in series [5].

For `CC(C)c1nc(N(C)S(C)(=O)=O)nc(-c2ccc(F)cc2)c1/C=C/[C@@H](O)C[C@@H](O)CC(=O)O` [ROSUVASTATIN], the uptake ratio at 10 µM in [1] worked out at 69.6. The Drug uptake in series [6] came out at 97%; in series [9], 24 pmol/min/mg. The 50% effective dose (ED50) in series [2] is 13.5 mg/kg. The figures for the fraction unbound at 0.5 ug/ml in series [7] and in [8] were 0.06 and 0.17, respectively. The uptake ratio at 1 µM in series [3] came to 8.6; in [5] it was 14.4.

Take `Cc1ncc2n1-c1ccc(Cl)cc1C(c1ccccc1F)=NC2` [MIDAZOLAM]: the uptake ratio at 10 µM in [1] was determined as 0.9; in [4], 1.3. Further, the uptake ratio at 1 µM came out at 0.93 in series [3] and 0.6 in [5].
